# MrgX1 allo act: allosterically activates human MrgX1 receptor signaling. Q96LB2. MrgX1-HEK293, Fluo-4 calcium flux, FDSS; hits give high values. B-score at 10 µM. 310,000 compounds, 0.63% hits. AID 588675;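 active = plate-corrected calcium response at least 3 library SD above typical, normal starting fluorescence, not activating the receptor alone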;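 note: compound read alongside a low EC10 to EC30 dose of BAM8-22 agonist; peak minus trough fluorescence over baseline measured at the second addition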
# Target sequence (Q96LB2 whole entry, looked up): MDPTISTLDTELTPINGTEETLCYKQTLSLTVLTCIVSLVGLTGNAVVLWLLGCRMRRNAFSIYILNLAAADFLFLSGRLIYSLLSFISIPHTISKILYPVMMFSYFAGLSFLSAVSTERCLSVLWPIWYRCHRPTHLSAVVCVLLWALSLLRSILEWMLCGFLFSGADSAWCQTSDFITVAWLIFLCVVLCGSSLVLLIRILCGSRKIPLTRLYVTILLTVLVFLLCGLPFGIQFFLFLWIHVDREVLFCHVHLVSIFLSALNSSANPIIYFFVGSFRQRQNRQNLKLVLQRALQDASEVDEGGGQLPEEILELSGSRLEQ
# RGS4 act: RGS4 potentiation or activation. HEK293 M3R/inducible RGS4, carbachol calcium flux Fluo4; hits give low values. B-score at 10 µM. 310,000 compounds, 0.92% hits. AID 463111;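 active = B-score of the integrated calcium signal more than 4 SD below the library mean, with starting fluorescence not abnormally high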;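 note: negative B-score means reduced calcium response which marks RGS4 activation or potentiation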
#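 Material: Inducible-RGS4 HEK293 cells carrying M3 receptor; also added: carbachol at ECmax as muscarinic agonist stimulus; incubation: compound preincubation 20 min at room temperature before agonist; signal: Fluo4-AM (2 µM) calcium-flux fluorescence, kinetic read; measure: integrated calcium ratio converted to B score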
# MrgX1 agonist: agonists of human MrgX1 receptor. MrgX1-HEK293 cells, Fluo-4 calcium fluorescence, agonist mode; hits give high values. B-score at 10 µM. 310,000 compounds, 0.44% hits;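 active = calcium response B-score plate-corrected fluorescence ratio at least 3 library SD, with starting fluorescence B-score inside 5 SD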
#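 System: HEK293 cells stably expressing human MrgX1 receptor; Dosing: test compound in the initial addition of three; Schedule: overnight plating, then 30 min 37 °C plus 30 min room-temperature dye loading; Detection: kinetic calcium dye fluorescence, Fluo-4 NW; Controls: per-plate positive and negative controls for Z′ factor.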
# Cl transport mod: modulators of human KCC2 chloride dependent transport; Q9H2X9; KCC2 cells, thallium flux FluoZin-2 fluorescence; B-score of Tl+ flux slope (higher = more flux/activation; lower = inhibition) at 10 µM; 190,000 compounds, 2.2% hits;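 active = thallium flux slope and its plate-corrected score both differing from the plate sample mean at a set confidence after two filtering rounds, in either direction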;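 note: slope of fluorescence scaled to starting intensity during 10 to 20 s after thallium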
# MrgX1 antag: human MrgX1 receptor antagonism, primary screen | B-score at 10 µM | MRGX1-HEK293 calcium flux, Fluo-4, BAM8-22 antagonism; hits give low values | 310,000 compounds, 1.3% hits | Q96LB2;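 active = calcium-response B-score plate-corrected more than 3 library SD below zero, starting fluorescence within 5 deviations, no agonist response on first addition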;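 note: peak minus trough fluorescence over baseline after final BAM8-22 challenge near maximal dose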
# RGS4 inh: human RGS4 inhibition; B-score at 10 µM; 310,000 compounds, 0.45% hits; P49798; AID 463165; HEK293 M3R/RGS4 inducible, Fluo-4 calcium flux; hits give high values; triggered by carbachol at its EC20;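 active = B-score, a plate-corrected calcium signal, over three deviations above library mean, with baseline fluorescence within five deviations of library mean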;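 note: RGS4 expression induced by doxycycline in cells with stable M3 receptor; B-score is computed from the integrated fluorescence ratio over baseline after carbachol; higher B-score means a larger calcium signal and so more RGS4 inhibition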
# Target sequence (P49798 whole entry, looked up): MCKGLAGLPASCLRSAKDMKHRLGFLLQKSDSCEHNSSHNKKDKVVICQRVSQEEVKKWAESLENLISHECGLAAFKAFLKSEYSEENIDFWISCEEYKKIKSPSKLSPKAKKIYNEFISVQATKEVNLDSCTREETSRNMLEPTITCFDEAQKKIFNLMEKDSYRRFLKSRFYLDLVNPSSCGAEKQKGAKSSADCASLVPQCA
# MrgX1 antag conf: human MrgX1 receptor antagonism, re-confirmation screen; shares compounds with MrgX1 antag; MrgX1-HEK293, BAM8-22 calcium flux, Fluo-4; hits give low values; AID 602420; remaining BAM8-22 calcium response % of control (hits give low values), % at 10 µM; 2,300 compounds, 19% hits;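 active = remaining agonist calcium response no higher than 100% minus 3 SD of agonist-only control wells, with starting fluorescence near control levels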;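 note: agonist BAM8-22 given at a near maximal EC90 to ECmax level; peak minus minimum fluorescence divided by baseline after agonist addition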
# HEK293 Ca flux: activity in parental HEK293 cells lacking MrgX1; Fluo-4 calcium fluorescence, FDSS; shares compounds with MrgX1 antag; fluorescence ratio F(max-min)/F0 at 10 µM; 4,000 compounds, 2% hits;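 active = duplicate-averaged calcium fluorescence ratio at least three times the standard deviation of buffer wells, a nonspecific response in parental cells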
# HEK293 Ca counter: activity in parental HEK293 cells without MrgX1; AID 624114; 4,000 compounds, 0.4% hits; parental HEK293 calcium flux, Fluo-4 fluorescence ratio; hits give high values; shares compounds with MrgX1 antag; fluorescence ratio F(max-min)/F0 at 10 µM;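 active = calcium fluorescence ratio, averaged over duplicates, at least 3 SD of the buffer-well ratio, meaning a nonspecific response in receptor-free cells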;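 note: untransfected parental HEK293 lacking MrgX1 used as counterscreen for MrgX1 allosteric activators; fluorescence change taken during the second addition on a kinetic imager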
# HEK293 Ca cntr2: MrgX1 activator counter-screen hit in parental HEK293 cells | shares compounds with MrgX1 antag | Fluo-4 calcium fluorescence (FDSS); hits give high values | fluorescence ratio F(max-min)/F0 at 10 µM | 4,000 compounds, 8.7% hits;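 active = calcium fluorescence ratio at least three times the spread of buffer wells, meaning a non-specific response in parental cells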
# An asterisk follows results filed as active; i = inactive; nt = no result given. The list is not random: actives were taken first. Their share in the collection is about 4.7%.
SMILES,MrgX1 allo act,RGS4 act,MrgX1 agonist,Cl transport mod,MrgX1 antag,RGS4 inh,MrgX1 antag conf,HEK293 Ca flux,HEK293 Ca counter,HEK293 Ca cntr2
FC(F)(F)c1cccc(Cc2noc(CN3C[C@@H]4CCC[C@H]3C4)n2)c1,i,i,i,nt,i,i,nt,nt,nt,nt
COc1ccccc1N1N=C(c2ccc([N+](=O)[O-])cc2)CC1c1ccccc1 (centres undefined),i,i,i,nt,-15*,i,i,0.69*,i,i
Cc1ccc(CNC(=O)NC2CCCCC2)cc1,i,i,i,1.3,-5.1*,i,i,i,i,i
CCN1CCN(c2ccc(S(=O)(=O)N3CCOCC3)cc2NC(=O)CCC(C)C)CC1,i,i,i,nt,i,i,nt,nt,nt,nt
Cc1cccc(CNC(=O)Cn2ccc3cc(S(=O)(=O)N4CCCC4)ccc32)c1,i,i,i,nt,-6.8*,i,i,i,i,i
CC(=O)c1c(N)[nH]c(-c2ccccc2)nc1=S,i,i,i,nt,i,i,nt,nt,nt,nt
CCOC(=O)N1CCN(C(=O)CCN2C(=O)COc3ccc(C)cc32)CC1,i,i,i,0.35,-6*,i,i,i,i,i
S=C(NCCc1c[nH]c2ccccc12)NC1CCCC1,i,i,i,-0.79,-4.9*,i,i,i,i,i
Cc1cnc(C(=O)OCC(=O)c2csc(N3CCCCC3)n2)cn1,i,i,i,-2.2,-5.7*,i,i,i,i,i
CSc1nc(N2CCN(c3ccccc3)CC2)cc(N2CCN(c3ccccc3)CC2)n1,i,i,i,-0.48,-5.5*,i,i,i,i,i
CCc1ccc(NC(=O)CN(C(=O)N2CCN(CC)CC2)S(=O)(=O)c2ccc(C)cc2)cc1,i,i,i,nt,i,i,nt,nt,nt,nt
Cc1cccc(N2CCN(C(=O)c3ccc(N4CCCC4=O)cc3)CC2C)c1 (centres undefined),i,i,i,nt,-4.9*,i,i,i,i,i
CCOc1ccc(C2C(C(=O)OC)=CN(C(C)c3ccccc3)C=C2C(=O)OC)cc1 (centres undefined),i,i,i,nt,i,i,nt,nt,nt,nt
Cc1ccccc1-n1c(=O)cc(N2CCCCCC2)[nH]c1=O,i,i,i,0.29,-6*,i,i,i,i,i
O=C(NCCCNC(=O)c1cc(Cl)ccc1Cl)c1ccccn1,i,i,i,nt,i,i,nt,nt,nt,nt
Cc1ccc(CCNC(=O)CCS(=O)(=O)c2ccc(Br)cc2)cc1,i,i,i,0.013,-8.1*,i,i,i,i,i
CC(=O)NCCOc1nc(N(C)C)nc(N2CCCCC2)n1,i,i,i,1.8,i,i,nt,nt,nt,nt
O=C(O)c1ccc2ncsc2c1,i,i,i,2.2,-5.6*,i,68%*,i,i,i
CC(=O)Oc1ccc(/C=C2/SC(=S)N(Cc3ccccc3)C2=O)cc1,i,i,i,nt,i,i,nt,nt,nt,nt
Cc1noc(C)c1COc1ccc(C(=O)OCC(=O)NC23CC4CC(CC(C4)C2)C3)cc1,i,i,i,nt,i,i,nt,nt,nt,nt

# Compound activity as filed in PubChem.
